Paper PMC5060091 (ChemMedChem, 2016)
≈ marks a conversion by molar mass, not a printed value. Where two headings read alike, the source gives them in different places. Each block holds one molecule with its values, some of them ahead of it.

What was measured:
[1] = tested on: Candida albicans ATCC 10231; assay: MIC, broth dilution, strain A; format: cell-based; settings: Candida albicans
Outline: (§1)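 Broth dilution MIC assay on the Candida panel: C. albicans strains A–G, C. glabrata (H), C. krusei (I) and C. parapsilosis (J). Test compounds were delivered in DMSO, with DMSO kept below 1% in the assay. The MIC is reported in µg/mL, with µM in parentheses. Reference antifungals (a polyene and four azoles) were run alongside.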

[2] = tested on: C. albicans ATCC MYA-1003(R); assay: MIC, broth dilution, strain G; format: cell-based, Candida albicans; settings: Candida albicans
Outline: as §1

C. albicans ATCC 64124 [3] = assay: MIC, broth dilution, strain B; format: cell-based, Candida albicans; settings: Candida albicans
Outline: as §1

[4] = tested on: Candida and Aspergillus strains; assay: MIC against whole panel of fungal strains; format: cell-based; settings: read-out: MIC values against the panel of fungal strains
Outline: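 Whole-cell broth dilution MIC across Candida strains A–J and three Aspergillus strains: A. flavus ATCC MYA-3631, A. nidulans ATCC 38163 and A. terreus ATCC MYA-3633. Aspergillus was tested as freshly harvested spores. DMSO was below 1% in the assay. Values are given in µg/mL (and µM), with a polyene and four azoles as reference agents.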

[5] = tested on: C. albicans ATCC 64124 (strain B); assay: Time-kill assay; format: cell-based, Candida albicans
[6] = tested on: Aspergillus terreus ATCC MYA-3633; assay: MIC, broth dilution, strain M; format: cell-based; settings: Aspergillus terreus
[7] = tested on: C. albicans ATCC MYA-1237(R); assay: MIC, broth dilution, strain F; format: cell-based, Candida albicans; settings: Candida albicans
Outline: as §1

[8] = tested on: C. albicans ATCC 90819(R); assay: MIC, broth dilution, strain D; format: cell-based, Candida albicans; settings: Candida albicans
Outline: as §1

[9] = tested on: C. albicans ATCC MYA-2310(S); assay: MIC, broth dilution, strain E; format: cell-based, Candida albicans; settings: Candida albicans
Outline: as §1

[10] = tested on: C. albicans ATCC MYA-2876(S); assay: MIC, broth dilution, strain C; format: cell-based, Candida albicans; settings: Candida albicans
Outline: as §1

[11] = tested on: C. albicans ATCC 10231 (strain A); assay: ROS induction assay; format: cell-based, Candida albicans; settings: 1× and 2× MIC, 1-h treatment; H2O2 1 mM
Outline: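 C. albicans ATCC 10231 cells were incubated 1 h at 37 °C with test compound at 1× or 2× MIC, with no drug (negative control), or with 1 mM H₂O₂ (positive control). DCFH-DA (40 µg/mL) was then added. ROS were detected and imaged by fluorescence microscopy.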

[12] = tested on: C. albicans ATCC MYA-2876(S); settings: strain C; azoles; previously reported; cited from earlier work
[13] = tested on: C. albicans ATCC MYA-1237(R); settings: strain F; azoles; previously reported; cited from earlier work
[14] = tested on: Aspergillus nidulans ATCC 38163; settings: strain L; previously reported; cited from earlier work
[15] = tested on: C. albicans ATCC MYA-2310(S); settings: strain E; azoles; previously reported; cited from earlier work
[16] = tested on: C. albicans ATCC 90819(R); settings: strain D; azoles; previously reported; cited from earlier work
[17] = tested on: C. albicans ATCC MYA-1003(R); settings: strain G; azoles; previously reported; cited from earlier work
[18] = tested on: Aspergillus flavus ATCC MYA-3631; assay: MIC, broth dilution, strain K; format: cell-based; settings: Aspergillus flavus
C. albicans ATCC 64124 [19] = settings: strain B; azoles; previously reported; cited from earlier work
[20] = tested on: Candida albicans ATCC 10231; settings: strain A; azoles; previously reported; cited from earlier work
[21] = read-out: MIC (MIC-0) in µM (parentheses)

MIC ([1]; ATCC10231, read-out: MIC (MIC-0)): 3.9 µg/mL | MIC ([1]; ATCC10231, read-out: MIC (MIC-0) in µM (parentheses)): 4.22 µM | MIC ([2]; read-out: MIC (MIC-0)): 3.9 µg/mL | MIC [2, 21]: 4.22 µM | MIC (C. albicans ATCC 64124 [3]; ATCC64124, read-out: MIC (MIC-0)): 3.9 µg/mL | MIC (C. albicans ATCC 64124 [3]; ATCC64124, read-out: MIC (MIC-0) in µM (parentheses)): 4.22 µM | MIC [4]: 0.98 to 15.6 µg/mL (≈ 1.06 to […] µM) | MIC ([6]; read-out: MIC (MIC-0)): 3.9 µg/mL | MIC [6, 21]: 4.22 µM | MIC ([7]; read-out: MIC (MIC-0)): 3.9 µg/mL | MIC [7, 21]: 4.22 µM | MIC ([8]; ATCC90819, read-out: MIC (MIC-0)): 0.98 µg/mL | MIC ([8]; ATCC90819, read-out: MIC (MIC-0) in µM (parentheses)): 1.06 µM | MIC ([9]; read-out: MIC (MIC-0)): 1.95 µg/mL | MIC [9, 21]: 2.11 µM | MIC ([10]; read-out: MIC (MIC-0)): 1.95 µg/mL | MIC [10, 21]: 2.11 µM
Structure (SMILES): C[C@@H]1[C@H](O)[C@@H](C)/C=C/C=C/C=C/C=C/C=C/C=C/C=C/[C@H](O[C@@H]2O[C@H](C)[C@@H](O)[C@H](N)[C@@H]2O)C[C@@H]2O[C@](O)(C[C@@H](O)C[C@@H](O)[C@H](O)CC[C@@H](O)C[C@@H](O)CC(=O)O[C@H]1C)C[C@H](O)[C@H]2C(=O)O [AmB, amphotericin B]
time from which completely fungicidal ([5]; 2× MIC): 6 h | time-kill effect ([5]; 2× MIC (1 25, 2a 25, 3a 0.78, AmB 7.8 µg/mL)): completely fungicidal

Structure (SMILES): OO [H2O2]
ROS induction (DCFH-DA fluorescence) [11]: highly fluorescent

Structure (SMILES): CCC(C)n1ncn(-c2ccc(N3CCN(c4ccc(OCC5COC(Cn6cncn6)(c6ccc(Cl)cc6Cl)O5)cc4)CC3)cc2)c1=O (stereo not shown) [ITC, itraconazole]
MIC (MIC-2) [12]: 7.8 µg/mL (≈ 11.1 µM) | MIC (MIC-2) in µM (parentheses) [12]: 11.1 µM (≈ 7.83 µg/mL) | MIC (MIC-2) [13]: 31.2 µg/mL (≈ 44.2 µM) | MIC (MIC-2) in µM (parentheses) [13]: 44.2 µM (≈ 31.2 µg/mL) | MIC (MIC-0) [14]: 0.195 µg/mL (≈ 0.276 µM) | MIC (MIC-0) in µM (parentheses) [14]: 0.28 µM (≈ 0.198 µg/mL) | MIC (MIC-2) [15]: 31.2 µg/mL (≈ 44.2 µM) | MIC (MIC-2) in µM (parentheses) [15]: 44.2 µM (≈ 31.2 µg/mL) | MIC (MIC-2) [16]: 31.2 µg/mL (≈ 44.2 µM) | MIC (MIC-2) in µM (parentheses) [16]: 44.2 µM (≈ 31.2 µg/mL) | MIC ([6]; read-out: MIC (MIC-0)): 0.975 µg/mL | MIC [6, 21]: 1.38 µM | MIC (MIC-2) [17]: 31.2 µg/mL (≈ 44.2 µM) | MIC (MIC-2) in µM (parentheses) [17]: 44.2 µM (≈ 31.2 µg/mL) | MIC ([18]; read-out: MIC (MIC-0)): 0.48 µg/mL | MIC [18, 21]: 0.68 µM | MIC (MIC-2) (C. albicans ATCC 64124 [19]): > 62.5 µg/mL | MIC (MIC-2) in µM (parentheses) (C. albicans ATCC 64124 [19]): > 88.6 µM | MIC (MIC-2) [20]: 0.5 µg/mL (≈ 0.709 µM) | MIC (MIC-2) in µM (parentheses) [20]: 0.71 µM (≈ 0.501 µg/mL)
